Results from ChEMBL document CHEMBL1156917, “Stereoselective synthesis of desloratadine derivatives as antagonist of histamine” (Bioorg Med Chem, 2010).

Key:
Assay type in all cases: functional, tissue-based
[1] = biological target: Histamine H1 receptor (Cavia porcellus) (UniProt P31389); test: Antagonist activity at histamine H1 receptor in Dunkin-Hartley guinea pig ileum assessed as inhibition of histamine-induced contractions at 3 umol/L; details: at 3 µM
Summary of the method: (§1)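 Ileum segments (2 cm) were taken from stunned animals and mounted in an organ bath under 1 g initial load. The bath held Tyrode's solution at 37 °C, continuously oxygenated. After 20 min stabilization, noncumulative submaximal histamine stimuli were given. Isometric contractions were recorded without compound and after 3-5 min incubation with compound.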

[2] = biological target: Histamine H1 receptor (Cavia porcellus) (UniProt P31389); test: Antagonist activity at histamine H1 receptor in Dunkin-Hartley guinea pig ileum assessed as inhibition of histamine-induced contractions at 10 umol/L; details: at 10 µM; summary of the method: as §1
[3] = biological target: Histamine H1 receptor (Cavia porcellus) (UniProt P31389); test: Antagonist activity at histamine H1 receptor in Dunkin-Hartley guinea pig ileum assessed as inhibition of histamine-induced contractions at 30 umol/L; details: at 30 µM; summary of the method: as §1

Sequence of Histamine H1 receptor (Cavia porcellus) (P31389 whole entry): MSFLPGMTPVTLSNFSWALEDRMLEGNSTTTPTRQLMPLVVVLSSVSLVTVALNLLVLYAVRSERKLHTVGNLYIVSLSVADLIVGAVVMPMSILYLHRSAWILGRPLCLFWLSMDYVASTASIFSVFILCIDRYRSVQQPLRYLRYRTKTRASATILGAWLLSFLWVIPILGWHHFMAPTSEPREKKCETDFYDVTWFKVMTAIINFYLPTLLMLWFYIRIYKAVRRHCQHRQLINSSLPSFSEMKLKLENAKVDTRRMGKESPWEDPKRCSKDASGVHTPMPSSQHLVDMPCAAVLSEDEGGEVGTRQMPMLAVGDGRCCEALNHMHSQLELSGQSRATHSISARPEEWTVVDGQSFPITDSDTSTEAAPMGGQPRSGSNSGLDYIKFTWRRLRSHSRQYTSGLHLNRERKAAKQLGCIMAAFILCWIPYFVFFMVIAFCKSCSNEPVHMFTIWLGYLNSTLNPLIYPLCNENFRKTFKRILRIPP

## CCOC(=O)N1CCC(=C2c3ccc(Cl)cc3CCc3cccnc32)CC1
[1]
  inhibition: 15.7%
[2]
  inhibition: 33.4%
[3]
  inhibition: 64.7%

## O=C1C=C(CN2CCC(=C3c4ccc(Cl)cc4CCc4cccnc43)CC2)CO1
[1]
  inhibition: 33.4%
[2]
  inhibition: 79%
[3]
  inhibition: 94.8%

## O=C1C=C(CN2CCC(=C3c4ccc(Cl)cc4CCc4cccnc43)CC2)/C(=C/c2ccc(F)cc2)O1
[1]
  inhibition: 6.99%
[2]
  inhibition: 19%
[3]
  inhibition: 30.6%

## Clc1ccc2c(c1)CCc1cccnc1C2=C1CCNCC1
[1]
  inhibition: 47.4%
[2]
  inhibition: 77.7%
[3]
  inhibition: 80.4%

## O=C1C=C(CN2CCC(=C3c4ccc(Cl)cc4CCc4cccnc43)CC2)/C(=C/c2ccc(O)cc2)O1
[1]
  inhibition: 3.54%
[2]
  inhibition: 41%
[3]
  inhibition: 65.6%

## COc1ccccc1/C=C1\OC(=O)C=C1CN1CCC(=C2c3ccc(Cl)cc3CCc3cccnc32)CC1
[1]
  inhibition: 29.4%
[2]
  inhibition: 59.2%
[3]
  inhibition: 87.8%

## O=C1C=C(CN2CCC(=C3c4ccc(Cl)cc4CCc4cccnc43)CC2)/C(=C/c2ccc(Cl)cc2)O1
[1]
  inhibition: 37%
[2]
  inhibition: 51.3%
[3]
  inhibition: 66.7%

## COc1ccccc1C(O)C1OC(=O)C=C1CN1CCC(=C2c3ccc(Cl)cc3CCc3cccnc32)CC1 (configuration not stated)
[1]
  inhibition: 40.8%
[2]
  inhibition: 61.5%
[3]
  inhibition: 74.1%

## O=C1C=C(CN2CCC(=C3c4ccc(Cl)cc4CCc4cccnc43)CC2)C(C(O)c2ccccc2)O1 (configuration not stated)
[1]
  inhibition: 42.7%

## CN(C)c1ccc(/C=C2\OC(=O)C=C2CN2CCC(=C3c4ccc(Cl)cc4CCc4cccnc43)CC2)cc1
[1]
  inhibition: 61.6%
[2]
  inhibition: 77.6%
[3]
  inhibition: 82.3%

## COc1cc(/C=C2\OC(=O)C=C2CN2CCC(=C3c4ccc(Cl)cc4CCc4cccnc43)CC2)ccc1O
[1]
  inhibition: 4.67%
[2]
  inhibition: 42.5%
[3]
  inhibition: 62.6%

## COc1cc(/C=C2\OC(=O)C=C2CN2CCC(=C3c4ccc(Cl)cc4CCc4cccnc43)CC2)cc(OC)c1OC
[1]
  inhibition: 4.23%
[2]
  inhibition: 32.9%
[3]
  inhibition: 52.8%

## CS(=O)(=O)c1ccc(/C=C2\OC(=O)C=C2CN2CCC(=C3c4ccc(Cl)cc4CCc4cccnc43)CC2)cc1
[1]
  inhibition: 12.4%
[2]
  inhibition: 50.4%
[3]
  inhibition: 71.9%
